Experiment [1] has as its target T1, Bifunctional epoxide hydrolase 2 (Homo sapiens, UniProt P34913).
T1 sequence (P34913 whole entry): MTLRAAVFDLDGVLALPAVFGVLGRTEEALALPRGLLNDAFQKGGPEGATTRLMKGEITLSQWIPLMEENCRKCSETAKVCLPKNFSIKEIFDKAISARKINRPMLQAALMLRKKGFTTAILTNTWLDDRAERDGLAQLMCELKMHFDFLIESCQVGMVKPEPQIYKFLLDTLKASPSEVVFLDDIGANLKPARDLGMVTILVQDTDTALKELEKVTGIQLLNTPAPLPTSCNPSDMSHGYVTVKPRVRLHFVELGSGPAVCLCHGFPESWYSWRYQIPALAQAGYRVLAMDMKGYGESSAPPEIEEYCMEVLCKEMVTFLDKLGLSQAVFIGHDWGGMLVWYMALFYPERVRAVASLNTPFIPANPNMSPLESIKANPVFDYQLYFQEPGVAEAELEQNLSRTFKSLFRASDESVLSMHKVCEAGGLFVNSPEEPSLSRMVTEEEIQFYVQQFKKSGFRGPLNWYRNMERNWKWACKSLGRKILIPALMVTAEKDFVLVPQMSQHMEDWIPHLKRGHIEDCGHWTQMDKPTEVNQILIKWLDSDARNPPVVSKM
In words: Inhibitory activity against human soluble epoxide hydrolase. Summed up:
(§1)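 Recombinant sEH (human HsEH or mouse MsEH) was expressed in baculovirus, affinity-purified to at least 97% purity, and had no detectable esterase or glutathione transferase activity. Enzyme (HsEH 0.20 µM, MsEH 0.10 µM) was preincubated with inhibitor for 5 min at 30 °C in pH 7.4 sodium phosphate buffer. Racemic 4-nitrophenyl-trans-2,3-epoxy-3-phenylpropyl carbonate (40 µM) was then added. 4-Nitrophenolate was read at 405 nm over 1 min. Assays were run in triplicate, with inhibitor up to 500 µM. IC50 came from regression of at least five points.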

The target of experiment [2] is T2, Bifunctional epoxide hydrolase 2 (Mus musculus, UniProt P34914).
T2 sequence (P34914 whole entry): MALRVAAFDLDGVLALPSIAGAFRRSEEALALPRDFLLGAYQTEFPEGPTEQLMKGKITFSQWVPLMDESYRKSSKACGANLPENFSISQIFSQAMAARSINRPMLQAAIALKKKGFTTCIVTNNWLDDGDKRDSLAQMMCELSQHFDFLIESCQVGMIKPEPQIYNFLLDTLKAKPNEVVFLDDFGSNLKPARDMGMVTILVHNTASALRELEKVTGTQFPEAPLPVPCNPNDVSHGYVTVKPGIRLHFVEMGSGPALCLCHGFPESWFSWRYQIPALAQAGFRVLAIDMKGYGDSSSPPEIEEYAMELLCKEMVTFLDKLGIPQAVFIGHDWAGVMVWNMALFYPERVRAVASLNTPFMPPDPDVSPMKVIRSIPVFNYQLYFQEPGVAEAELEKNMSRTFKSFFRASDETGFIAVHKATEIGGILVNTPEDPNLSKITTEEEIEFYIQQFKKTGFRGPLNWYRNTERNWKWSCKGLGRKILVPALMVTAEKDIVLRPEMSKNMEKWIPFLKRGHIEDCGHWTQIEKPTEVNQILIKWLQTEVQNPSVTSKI
In words: Inhibitory activity against murine soluble epoxide hydrolase. Put shortly:
as §1

The values that follow come from BindingDB's records for doi:10.1021/jm020269o (The Pennsylvania State University, 2003).

The IC50 is the concentration that inhibits the measured activity by half. High values mean a need for much substance, low ones inhibition by little substance. Regarding `CCCCCCCCCCCCNC(=O)NCC(C)(C)C(C)(C)C` [1-Dodecyl-3-(2,2,3,3-tetramethyl-butyl)-urea], the IC50 in experiment [1] stood at 229 µM; in experiment [2] it was 0.129 µM.
The like results for `CC(C)(C)OC(=O)CNC(=O)NC1CCCCC1` [(3-Cyclohexyl-ureido)-acetic acid tert-butyl ester] were, in that order, 19 µM and 4.37 µM.
Compound `CCCCCCNC(=O)NC` [1-Hexyl-3-methyl-urea] gave an IC50 in experiment [2] of 224 µM.
`CN(C(=O)NC1CCCCC1)c1ccccc1` [3-Cyclohexyl-1-methyl-1-phenyl-urea]: the IC50 stood at 129 µM in experiment [1] and 195 µM in experiment [2].
Regarding `CCCCCCCCCCCCNC(=O)NC1CCCC1` [1-Cyclopentyl-3-dodecyl-urea], the IC50 in experiment [1] was determined as 0.549 µM; in experiment [2], 0.1 µM.
As to `O=C(Nc1ccc(Cl)c(Cl)c1)Nc1ccc(Cl)c(Cl)c1` [US8815951, 299], the IC50 in experiment [1] turned out to be 0.257 µM.
